Experimental findings from ChEMBL document CHEMBL4414612, “Synthesis and Pharmacological Evaluation of 1-Phenyl-3-Thiophenylurea Derivatives as Cannabinoid Type-1 Receptor Allosteric Modulators” (J Med Chem, 2019) are described below.

Each structure is given as a SMILES string. Values after ≈ are worked out from the molar mass of the structure shown. Active and inactive are the calls of the source.

Data set [1] addresses T1, Cannabinoid receptor 1 (Homo sapiens, UniProt P21554). Kind of data set: Agonist activity at human CB1 receptor expressed in CHO-RD-HGA16 cells co-expressing Galpha16 assessed as suppression stimulation of calcium mobilization incubated for 45 mins by Calcium 5 dye based FLIPR assay relative to CP55,940. Format: functional, cell-based. Put shortly:
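CHO-RD-HGA16 cells stably expressing human CB1 (with Galpha16), plated overnight and loaded with Calcium 5 dye for 45 min at 37 °C. […] Compound was added by the FLIPR Tetra at the 10 s point as a single concentration, and fluorescence (485/525 nm) was read every 1 s for 90 s. RFU were expressed as % of CP55,940 Emax.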
In general terms: A change in cytosolic calcium serves as a functional read-out for many receptors and channels.

The target in data set [2] is T1, Cannabinoid receptor 1. Kind of data set: Inverse agonist activity at human CB1 receptor expressed in HEK293 cell membranes assessed as suppression of [35S]GTPgammaS binding at 10 uM incubated for 60 mins by scintillation counting method. Conditions: hek293, 1 h. Put shortly: (§1)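 Inverse agonism on human CB1-HEK293 membranes: compounds were incubated 60 min with 0.1 nM [35S]GTPγS and 30 µM GDP, with no CP55,940 present. Buffer was Tris/MgCl2/EGTA pH 7.4 with 0.5% BSA, at 30 °C. Binding was read by filtration and scintillation counting and normalized to basal (vehicle = 0%).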

In data set [3] the target is T2, Cannabinoid receptor 1 (Mus musculus, UniProt P47746). Kind of data set: Allosteric modulator activity at CB1 receptor in mouse cerebellar membranes assessed as suppression of 1 uM CP55,940-induced [35S]GTPgammaS binding incubated for 60 mins by scintillation counting method. Format: functional, cell membranes, Cerebellum, Membrane. Background: GTPγS resists hydrolysis and so accumulates on activated G proteins.
T2 sequence (P47746 whole entry): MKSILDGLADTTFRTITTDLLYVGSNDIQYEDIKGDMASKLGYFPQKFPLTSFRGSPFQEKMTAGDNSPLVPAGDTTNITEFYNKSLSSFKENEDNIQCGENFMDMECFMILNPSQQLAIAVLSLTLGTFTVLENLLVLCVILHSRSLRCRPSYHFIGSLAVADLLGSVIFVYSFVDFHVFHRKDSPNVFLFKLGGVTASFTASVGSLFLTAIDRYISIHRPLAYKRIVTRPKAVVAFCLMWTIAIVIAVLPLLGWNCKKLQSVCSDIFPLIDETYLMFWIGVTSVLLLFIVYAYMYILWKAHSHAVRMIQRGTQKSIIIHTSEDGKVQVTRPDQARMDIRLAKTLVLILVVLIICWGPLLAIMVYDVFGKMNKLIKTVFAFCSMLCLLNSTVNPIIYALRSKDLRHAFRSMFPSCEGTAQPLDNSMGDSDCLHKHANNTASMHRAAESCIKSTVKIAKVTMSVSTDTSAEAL

Data set [4] in a line: Apparent permeability from basolateral to apical side in MDCK-MDR1 cells incubated up to 90 mins by LC-MS/MS analysis. Format: ADME, cell-based, Canis lupus familiaris. Conditions: dog. Put shortly:
(§2)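 MDCK-MDR1 cells were grown 3 days on Transwell supports and preincubated 30 min at 37 °C in HBSS with 10 mM HEPES and 0.25% BSA, pH 7.4, with TEER checked. Test article (10 µM) was added to the apical (A-to-B) or basolateral (B-to-A) donor side at 37 °C with light agitation. Receiver samples were taken at 30, 60 and 90 min for LC-MS/MS. Papp = (dQ/dt)/(A·Ci·60).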

For data set [5], the target named is T3, Cannabinoid receptor 2 (Homo sapiens, UniProt P34972). As to the kind of experiment: Antagonist activity at human CB2 receptor expressed in CHO cells co-expressing Galpha16 assessed as inhibition of EC80 CP55,940-induced calcium mobilization preincubated for 15 mins followed by […] addition measured at 1 sec interval for 90 secs by calcium-5 dye based FLIPR assay. Format: functional, cell-based. The procedure, abridged:
(§3)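 CB2 antagonist mode in stable human CB2-CHO-RD-HGA16 cells. Cells were dye-loaded, then pretreated with compound for 15 min at 37 °C. CP55,940 was added at its EC80 at the 10 s point, and calcium fluorescence was recorded every 1 s over 90 s.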

Data set [6] can be described thus: Half life in rat liver microsomes in presence of NADPH by LC-MS/MS analysis. Format: ADME, Microsome. The procedure, abridged:
(§4)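 Rat liver microsomes (0.5 mg/mL protein) in 100 mM potassium phosphate pH 7.4 at 37 °C with 1 mM NADPH. Samples were taken at 0, 5, 15, 30 and 45 min, quenched with cold acetonitrile containing internal standards, and analysed by LC/MS/MS. Half-life and clearance were calculated; two independent experiments in duplicate.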
(Liver microsomes are vesicles of endoplasmic reticulum, rich in cytochrome P450 enzymes.)

Data set [7] can be described thus: Kinetic solubility in phosphate buffer at 400 uM incubated for 2 hrs by LC-MS/MS analysis. Format: physicochemical. Conditions: read-out: Kinetic_solubility. Put shortly: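 A 20 mM DMSO stock was diluted into phosphate buffer to a targeted 400 µM and vortexed 2 h at room temperature. Three independent experiments in duplicate.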
The target of data set [8] is T3, Cannabinoid receptor 2. Kind of data set: Antagonist activity at human CB2 receptor expressed in CHO cells co-expressing Galpha16 assessed as inhibition of EC80 CP55,940-induced calcium mobilization at 10 uM preincubated for 15 mins followed by […] addition measured at 1 sec interval for 90 secs by calcium-5 dye based FLIPR assay relative to CP55,940. Format: functional, cell-based. The procedure, abridged: as §3

In data set [9] the target is T2, Cannabinoid receptor 1. As to the kind of experiment: Allosteric modulator activity at CB1 receptor in mouse cerebellar membranes assessed as suppression of 100 nM CP55,940-induced [35S]GTPgammaS binding incubated for 60 mins by scintillation counting method. Format: functional, cell membranes, Cerebellum, Membrane.
Data set [10] can be described thus: Apparent permeability from apical to basolateral side in MDCK-MDR1 cells incubated up to 90 mins by LC-MS/MS analysis. Format: ADME, cell-based, Canis lupus familiaris. Conditions: dog. The procedure, abridged: as §2
Data set [11] deals with T2, Cannabinoid receptor 1. Kind of data set: Allosteric antagonist activity at mouse CB1 receptor by GTPgammaS assay. Format: functional. Put shortly:
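Cerebellar membranes from male ICR mice (6-8 weeks), preincubated 10 min with adenosine deaminase (3 units/ml) in Tris/MgCl2/EGTA buffer, pH 7.4. Membranes (10 µg) pre-equilibrated 30 min with modulator, CP55,940 (100 nM; some also at 1 µM), 30 µM GDP and 0.5% BSA, then 0.1 nM [35S]GTPγS for 60 min at 30 °C.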

The nature of data set [12]: Half life in rat liver microsomes. Conditions: microsomes. Format: ADME, Microsome. The procedure, abridged: as §4
Data set [13] is described as follows: Clearance in rat liver microsomes in presence of NADPH incubated up to 45 mins by LC-MS/MS analysis. Format: ADME, Microsome. Put shortly:
as §4

Data set [14] has as its system Rattus norvegicus. As to the kind of experiment: Suppression of drug-induced cocaine-seeking behavior in Sprague-Dawley rat assessed as effect on active responses at 10 mg/kg, ip pretreated 10 mins prior to priming injection of cocaine administered immediately before the start of the reinstatement session. Format: functional, organism-based.
The subject of data set [15] is Rattus norvegicus. Kind of data set: Suppression of drug-induced cocaine-seeking behavior in Sprague-Dawley rat assessed as effect on inactive responses at 10 mg/kg, ip pretreated 10 mins prior to priming injection of cocaine administered immediately before the start of the reinstatement session. Format: functional, organism-based.
Data set [16] addresses T1, Cannabinoid receptor 1. As to the kind of experiment: Inverse agonist activity at human CB1 receptor expressed in HEK293 cell membranes assessed as suppression of [35S]GTPgammaS binding up to 10 uM incubated for 60 mins by scintillation counting method. Conditions: hek293, 1 h. Put shortly:
as §1

Data set [17] addresses T3, Cannabinoid receptor 2. Kind of data set: Agonist activity at human CB2 receptor expressed in CHO cells co-expressing Galpha16 assessed as increase in calcium mobilization at 10 uM measured at 1 sec interval for 90 secs by calcium-5 dye based FLIPR assay relative to CP55,940. Format: functional, cell-based.
In data set [18] the target is T1, Cannabinoid receptor 1. As to the kind of experiment: Allosteric modulator activity at human CB1 receptor expressed in CHO-RD-HGA16 cells co-expressing Galpha16 assessed as suppression of 100 nM CP55,940-induced calcium mobilization pre-incubated for 15 mins by Calcium 5 dye based FLIPR assay. Format: functional, cell-based.
The nature of data set [19]: Efflux ratio from basolateral to apical side over apical to basolateral side in MDCK-MDR1 cells incubated up to 90 mins by LC-MS/MS analysis. Conditions: dog. Format: ADME, cell-based, Canis lupus familiaris.

T1 sequence (P21554 whole entry): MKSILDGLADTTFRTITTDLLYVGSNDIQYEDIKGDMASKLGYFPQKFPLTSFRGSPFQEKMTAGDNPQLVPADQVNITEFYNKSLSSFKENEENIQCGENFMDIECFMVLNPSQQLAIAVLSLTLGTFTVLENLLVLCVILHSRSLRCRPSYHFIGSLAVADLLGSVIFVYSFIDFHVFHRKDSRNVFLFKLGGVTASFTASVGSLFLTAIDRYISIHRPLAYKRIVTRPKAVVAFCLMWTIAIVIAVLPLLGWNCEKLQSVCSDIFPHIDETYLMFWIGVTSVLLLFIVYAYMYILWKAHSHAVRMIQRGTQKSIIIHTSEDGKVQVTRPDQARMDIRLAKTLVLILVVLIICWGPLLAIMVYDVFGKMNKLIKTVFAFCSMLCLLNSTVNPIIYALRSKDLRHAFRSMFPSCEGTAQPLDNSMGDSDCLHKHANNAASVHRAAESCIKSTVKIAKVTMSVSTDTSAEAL
T3 sequence (P34972 whole entry): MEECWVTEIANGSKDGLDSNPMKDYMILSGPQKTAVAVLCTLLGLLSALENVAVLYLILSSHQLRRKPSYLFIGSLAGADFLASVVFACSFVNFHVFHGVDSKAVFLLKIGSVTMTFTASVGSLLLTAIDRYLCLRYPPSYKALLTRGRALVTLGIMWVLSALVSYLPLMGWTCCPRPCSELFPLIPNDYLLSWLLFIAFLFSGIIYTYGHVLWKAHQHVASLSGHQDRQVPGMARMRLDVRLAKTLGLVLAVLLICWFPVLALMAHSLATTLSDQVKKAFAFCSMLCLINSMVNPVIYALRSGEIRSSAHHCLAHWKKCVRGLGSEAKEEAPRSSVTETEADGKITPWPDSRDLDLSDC

Turning to `O=C(Nc1ccc(Cl)cc1)Nc1cccc(-c2cccc(N3CCCC3)n2)c1`, the Emax (in general, the size of the effect at its maximum, as opposed to the concentration needed) on Cannabinoid receptor 1 [1] was less than 30%. Besides, at Cannabinoid receptor 1 [2], the “inhibition (INH)” value was “Active”. For the same compound, the pIC50 (usually the negative decadic logarithm of the IC50, by convention in mol/L) on Cannabinoid receptor 1 [3] came to 6.91. Besides, the Papp (commonly a coefficient for how fast a substance crosses the barrier) turned out to be 2.2 ×10⁻⁶ cm/s in [4] and 2.6 ×10⁻⁶ cm/s in data set [10]. In addition, the values for the IC50 on Cannabinoid receptor 2 [5], at Cannabinoid receptor 1 [9] and against Cannabinoid receptor 1 [11] were more than 10000 nM, 288 nM and 115 nM, respectively. Moreover, the half-life (usually the time needed for the level to fall by half in the phase considered) in [6] (liver microsomes) is 13.4 min. For the same compound, in data set [7], the solubility kinetic at 2 h, 400 µM was less than 0.5 µM. Besides, the inhibition (usually the share of the control response that was lost under treatment) at Cannabinoid receptor 2 [8] is less than 50%. This compound also returned a t1/2 in data set [12] of 13 min. Also, the microsomal CLint at […] in [13] (liver microsomes, read-out: CLH) stood at 114 µL/min/mg.
Take `O=C(Nc1ccc(Cl)cc1)Nc1ccc(-c2ccccc2)s1`: the Papp is listed as 1.1 ×10⁻⁶ cm/s in [4] and 1.6 ×10⁻⁶ cm/s in [10]. Further, the outcome in the data set on Rattus norvegicus [14] and in the data set on Rattus norvegicus [15] was inactive. Further, the IC50 (commonly the concentration that gives 50% inhibition) at Cannabinoid receptor 2 [5] is more than 10000 nM; on Cannabinoid receptor 1 [18] it was 6.8 nM. Also, the t1/2 in data set [6] (microsomes) was 65 min. Moreover, the solubility kinetic at 2 h, 400 µM in data set [7] came to 1.5 µM (≈ 0.493 µg/mL). At Cannabinoid receptor 2 [8], the inhibition was less than 50%. Moreover, on Cannabinoid receptor 1 [16], the “inhibition (INH)” value is “Not Active”. In addition, the Emax at Cannabinoid receptor 2 [17] was less than 10%. For the same compound, in [19], the Ratio is reported as 0.7. Besides, in data set [13] (microsomes, […]), the CLH was 22.2 µL/min/mg.
